# Reference: ChEMBL document CHEMBL2010792, “Novel glycolipid TLR2 ligands of the type Pam2Cys-α-Gal: synthesis and biological properties” (Eur J Med Chem, 2012)
# Active and inactive are the calls of the source. No cut-off for these calls is given here.
# Experiments:
# [1] = target: Toll-like receptor 2 (Homo sapiens) (UniProt O60603); test: Agonist activity at TLR2 in human THP1-Blue-CD14 cells transfected with pSEAP-NF-kappaB assessed as secreted embryonic alkaline phosphatase activity after 19 hrs by quanti-blue colorimetric assay relative to 0.1 uM of Pam2CAG; format: functional, cell-based; conditions: THP-1
# Procedure, shortened: (§1)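 THP1-Blue-CD14 cells were grown in RPMI 1640 with glucose (4.5 mg/mL) and 10% endotoxin-free FBS at 37 °C, 5% CO2. They were plated at 1.5×10^6 cells/mL and exposed to compounds formulated in PC/PG/Chol liposomes for 19 h at 37 °C. Supernatant was then mixed with Quanti-Blue reagent for 2 h at 37 °C and OD read at 595 nm. Controls were LPS (positive) and blank PC/PG/cholesterol (80/20/50) liposomes (negative); triplicates.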
# [2] = target: Toll-like receptor 2 (Homo sapiens) (UniProt O60603); test: Agonist activity at TLR2 in human THP1-Blue-CD14 cells transfected with pSEAP-NF-kappaB assessed as secreted embryonic alkaline phosphatase activity after 19 hrs by quanti-blue colorimetric assay relative to 10 uM of Pam3CAG; format: functional, cell-based; conditions: THP-1; procedure, shortened: as §1
# [3] = target: Toll-like receptor 2 (Homo sapiens) (UniProt O60603); test: Agonist activity at TLR2 in human THP1-Blue-CD14 cells transfected with pSEAP-NF-kappaB assessed as secreted embryonic alkaline phosphatase activity treated with PC/PG/Chol liposomes formulation at 0.1 uM after 19 hrs by quanti-blue colorimetric assay in presence of anti-mTLR2 antibody; format: functional, cell-based; conditions: THP-1
# Procedure, shortened: (§2)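 TLR2 in THP1-Blue-CD14 cells was neutralised with an anti-mTLR2 monoclonal antibody (100 ng/well) for 10 min before liposome-formulated agonist was added. Cells were incubated 19 h at 37 °C, and SEAP in supernatant was read by Quanti-Blue colorimetry (2 h, 37 °C, OD 595 nm). Activity was compared with cells lacking antibody; triplicates.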
# [4] = target: Toll-like receptor 2 (Homo sapiens) (UniProt O60603); test: Agonist activity at TLR2 in human THP1-Blue-CD14 cells transfected with pSEAP-NF-kappaB assessed as secreted embryonic alkaline phosphatase activity treated with PC/PG/Chol liposomes formulation after 19 hrs by quanti-blue colorimetric assay; format: functional, cell-based; conditions: THP-1; procedure, shortened: as §1
# [5] = target: Toll-like receptor 2 (Homo sapiens) (UniProt O60603); test: Agonist activity at TLR2 in human THP1-Blue-CD14 cells transfected with pSEAP-NF-kappaB assessed as secreted embryonic alkaline phosphatase activity treated with PBS containing 2% DMSO formulation after 19 hrs by quanti-blue colorimetric assay; format: functional, cell-based; conditions: THP-1
# [6] = target: Toll-like receptor 2 (Homo sapiens) (UniProt O60603); test: Agonist activity at TLR2 in human HEK-Blue-2 cells; format: functional, cell-based
# [7] = Induction of dendritic cell maturation in mouse D1 cells assessed as upregulation of CD40, CD54, CD80 and CD86 expression at 2.5 ug/ml after 48 hrs by flow cytometry relative to Pam2CAG; format: functional, cell-based
# Procedure, shortened: (§3)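 D1 cells were kept in IMDM with 10% heat-decomplemented FCS, penicillin (100 IU/mL), 2 mM L-glutamine and GM-CSF (20 ng/mL). They were seeded at 2×10^5 cells/mL for 48 h, then given fresh medium with compound (DMSO/PBS 2/98) plus polymyxin B, except LPS wells, for 48 h. Cells were harvested in PBS with 2 mM EDTA, stained 20 min at 4 °C and analysed by flow cytometry.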
# [8] = Induction of dendritic cell maturation in mouse D1 cells assessed as upregulation of CD40, CD54, CD80 and CD86 expression at 2.5 ug/ml after 48 hrs by flow cytometry relative to Pam3CAG; format: functional, cell-based; procedure, shortened: as §3
# [9] = Induction of dendritic cell maturation in mouse D1 cells assessed as upregulation of CD40, CD54, CD80 and CD86 expression at 2.5 ug/ml after 48 hrs by flow cytometry in presence of polymyxin B; format: functional, cell-based; procedure, shortened: as §3
# Mus musculus [10] = organism: Mus musculus; test: Immunostimulatory activity in BALB/c mouse splenocytes assessed as induction of cell proliferation up to 1000 ng/ml after 3 days by [3H]-thymidine incorporation assay; format: functional; conditions: Splenocyte
# Procedure, shortened: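 Spleen cells from female BALB/c mice (2×10^5/well) were cultured with agonist at 0–1000 ng/mL in RPMI 1640 containing 10% FCS, gentamicin, 10 mM HEPES and 0.05 mM 2-mercaptoethanol. [3H]-thymidine was added after 48 h, with harvest 18 h later. Result is a stimulation index (mean cpm stimulated / unstimulated) from triplicate wells.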
# Mus musculus [11] = organism: Mus musculus; test: Immunostimulatory activity in BALB/c mouse splenocytes assessed as induction of IL-6 secretion after 30 hrs by double-sandwich ELISA; format: functional; conditions: Splenocyte
# Procedure, shortened: (§4)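 BALB/c splenocytes (2×10^5/well) were exposed to increasing agonist doses in supplemented RPMI 1640. Supernatants were collected at 30 h, stored at −20 °C, and assayed by double-sandwich ELISA. Values are pg/mL, mean of duplicates; detection limit 15 pg/mL for both IL-6 and TNF-α.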
# Mus musculus [12] = organism: Mus musculus; test: Immunostimulatory activity in BALB/c mouse splenocytes assessed as induction of TNFalpha secretion after 30 hrs by double-sandwich ELISA; format: functional; conditions: Splenocyte; procedure, shortened: as §4
# Mus musculus [13] = organism: Mus musculus; test: Immunostimulatory activity in BALB/c mouse B cells assessed as induction of cell proliferation after 3 days by [3H]-thymidine incorporation assay; format: functional
# Procedure, shortened: (§5)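 B cells were purified from female BALB/c spleens by negative selection (anti-CD11b, GR1, CD4 and CD8 mAbs plus magnetic beads; >90% B cells) and seeded at 1×10^5/well. Culture was in RPMI 1640 with 10% FCS, gentamicin, 10 mM HEPES and 0.05 mM 2-mercaptoethanol, across increasing agonist doses. [3H]-thymidine was added at 48 h and cells harvested 18 h later. Stimulation index = mean cpm stimulated / unstimulated; triplicates.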
# Mus musculus [14] = organism: Mus musculus; test: Immunostimulatory activity in BALB/c mouse B cells assessed as induction of cell proliferation at 0.001 ug/ml after 3 days by [3H]-thymidine incorporation assay relative to Pam3CAG; format: functional; procedure, shortened: as §5
# Mus musculus [15] = organism: Mus musculus; test: Immunostimulatory activity in BALB/c mouse B cells assessed as induction of cell proliferation at 0.001 ug/ml after 3 days by [3H]-thymidine incorporation assay relative to Pam2CAG; format: functional; procedure, shortened: as §5
# NKT [16] = test: Immunostimulatory activity in activated NKT cells assessed as induction of IL-4 production; format: functional, cell-based
# NKT [17] = test: Immunostimulatory activity in activated NKT cells assessed as induction of IFNgamma production; format: functional, cell-based
# NKT [18] = test: Immunostimulatory activity in activated NKT cells assessed as induction of cell proliferation in presence of mAb directed CD1d molecules; format: functional, cell-based
# [19] = target: Toll-like receptor 2 (Homo sapiens) (UniProt O60603); test: Agonist activity at TLR2 in human THP1-Blue-CD14 cells transfected with pSEAP-NF-kappaB assessed as secreted embryonic alkaline phosphatase activity treated with PC/PG/Chol liposomes formulation at 10 uM after 19 hrs by quanti-blue colorimetric assay in presence of anti-mTLR2 antibody; format: functional, cell-based; conditions: THP-1; procedure, shortened: as §2
# Sequence of Toll-like receptor 2 (Homo sapiens) (O60603 whole entry): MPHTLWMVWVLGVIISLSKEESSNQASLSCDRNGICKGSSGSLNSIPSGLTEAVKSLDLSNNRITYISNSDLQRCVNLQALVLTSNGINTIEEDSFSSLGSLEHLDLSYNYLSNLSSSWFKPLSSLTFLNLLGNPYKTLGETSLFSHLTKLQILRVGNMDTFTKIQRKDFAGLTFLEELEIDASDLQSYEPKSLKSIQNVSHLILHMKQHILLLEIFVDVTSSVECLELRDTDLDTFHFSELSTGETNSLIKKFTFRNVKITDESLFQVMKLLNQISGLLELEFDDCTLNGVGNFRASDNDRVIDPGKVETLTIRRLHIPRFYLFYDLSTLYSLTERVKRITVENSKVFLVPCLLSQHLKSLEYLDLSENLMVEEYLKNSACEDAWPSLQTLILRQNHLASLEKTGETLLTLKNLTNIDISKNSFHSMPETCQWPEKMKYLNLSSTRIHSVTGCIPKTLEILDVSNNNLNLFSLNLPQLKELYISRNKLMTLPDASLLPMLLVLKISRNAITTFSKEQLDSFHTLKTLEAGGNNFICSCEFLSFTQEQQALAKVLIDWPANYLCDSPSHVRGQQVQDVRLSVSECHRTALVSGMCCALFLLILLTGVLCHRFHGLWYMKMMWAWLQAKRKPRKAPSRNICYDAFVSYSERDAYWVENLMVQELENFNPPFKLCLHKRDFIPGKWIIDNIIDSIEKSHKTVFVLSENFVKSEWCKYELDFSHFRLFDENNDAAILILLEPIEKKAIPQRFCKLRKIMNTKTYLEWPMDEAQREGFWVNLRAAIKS
Activity [1],fold change (FC) [2],Activity [3],Activity [4],Activity [5],Activity [6],Activity [19],SMILES,Activity [7],Activity [8],Activity [9],Activity (Mus musculus [10]),Activity (Mus musculus [11]),Activity (Mus musculus [12]),Activity (Mus musculus [13]),Activity (Mus musculus [14]),Activity (Mus musculus [15]),Activity (NKT [16]),Activity (NKT [17]),Activity (NKT [18])
Active,100,Active,Active,Active,Active,,CCCCCCCCCCCCCCCC(=O)OC[C@H](CSC[C@H](N)C(=O)NCCO[C@H]1O[C@@H]([C@H](O)CO)[C@H](O)[C@H]1O)OC(=O)CCCCCCCCCCCCCCC,Active,Active,Active,Active,Dose-dependent effect,Dose-dependent effect,Dose-dependent effect,Active,Active,inactive,inactive,Active
,,Active,Active,Active,Active,,CCCCCCCCCCCCCCCC(=O)OC[C@H](CSC[C@H](N)C(=O)N[C@@H](C)C(=O)NCC(=O)O)OC(=O)CCCCCCCCCCCCCCC,,,Active,Active,Dose-dependent effect,Dose-dependent effect,Dose-dependent effect,,,inactive,inactive,Active
,,,Active,Active,Active,inactive,CCCCCCCCCCCCCCCC(=O)N[C@@H](CSC[C@@H](COC(=O)CCCCCCCCCCCCCCC)OC(=O)CCCCCCCCCCCCCCC)C(=O)N[C@@H](C)C(=O)NCC(=O)O,,,Active,Active,Dose-dependent effect,Dose-dependent effect,Dose-dependent effect,,,inactive,inactive,Active
Active,100,Active,Active,Active,Active,,CCCCCCCCCCCCCCCC(=O)OC[C@H](CSC[C@H](N)C(=O)NCCO[C@H]1O[C@H](CO)[C@H](O)[C@H](O)[C@H]1O)OC(=O)CCCCCCCCCCCCCCC,Active,Active,Active,Active,Dose-dependent effect,Dose-dependent effect,Dose-dependent effect,Active,Active,inactive,inactive,Active
